Data published in ChEMBL document CHEMBL2311393 (Bioorg Med Chem Lett, 2013).
Activity calls are given as the source filed them. The rule behind the calls is not given here.

Legend:
[1] = molecular target: T1, Heat shock protein HSP90 (Homo sapiens) (UniProt P07900+P08238); experiment: Inhibition of Hsp90 in human MCF7 cells assessed as degradation of client protein Akt after 24 hrs by Western blot analysis; assay type: cell-based
Procedure, shortened: (§1)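 MCF-7 cells were treated with the compound across a concentration series. Cell lysates were then probed by western blot for the Hsp90 client proteins Raf and Akt, for Hsp90 itself, and for actin as a non-Hsp90-dependent control protein.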

[2] = molecular target: T1, Heat shock protein HSP90 (Homo sapiens); experiment: Inhibition of Hsp90 in human MCF7 cells assessed as degradation of client protein Raf after 24 hrs by Western blot analysis; assay type: cell-based; procedure, shortened: as §1
MCF7 [3] = experiment: Effect on Hsp90 protein level in human MCF7 cells at 0.1 to 2.5 uM after 24 hrs by Western blot analysis; assay type: functional, cell-based; procedure, shortened: as §1
SK-BR-3 = experiment: Antiproliferative activity against human SKBR3 cells; assay type: functional, cell-based
Procedure, shortened: (§2)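 Growth inhibition in SKBr3 (ER-negative, Her2-overexpressing) and MCF-7 (ER-positive) breast cancer cells, run per an earlier published protocol. Values are mean ± standard deviation of at least two separate experiments, each in triplicate.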

MCF7 [4] = experiment: Antiproliferative activity against human MCF7 cells; assay type: functional, cell-based; procedure, shortened: as §2

SMILES	inhibition [1]	inhibition [2]	Activity (MCF7 [3])	IC50 (SK-BR-3) [nM]	IC50 (MCF7 [4]) [nM]
CC(C)=CCc1cc(C(=O)Nc2cc3ccc(OCCCNC45CC6CC(CC(C6)C4)C5)c(C)c3oc2=O)ccc1O	Dose-dependent effect	Dose-dependent effect	inactive	310	320
CC(C)=CCc1cc(C(=O)Nc2cc3ccc(OCC4CCCNC4)c(C)c3oc2=O)ccc1O (stereo not given)	–	–	–	600	790
CC(C)=CCc1cc(C(=O)Nc2cc3ccc(OCCCN4CCNCC4)c(C)c3oc2=O)ccc1O	–	–	–	820	930
CC(C)=CCc1cc(C(=O)Nc2cc3ccc(OCCCNCCO)c(C)c3oc2=O)ccc1O	–	–	–	610	1560
CC(=O)Oc1ccc(C(=O)Nc2cc3ccc(OCC4CCN(C)C4)c(C)c3oc2=O)cc1CC=C(C)C (stereo not given)	–	–	–	880	1880
CC(C)=CCc1cc(C(=O)Nc2cc3ccc(OCCCN4CCCC4)c(C)c3oc2=O)ccc1O	–	–	–	720	990
CC(C)=CCc1cc(C(=O)Nc2cc3ccc(OCCCN4CCCCC4)c(C)c3oc2=O)ccc1O	–	–	–	> 50000	> 50000
CO[C@@H]1[C@@H](O)[C@@H](O)[C@H](Oc2ccc3cc(NC(=O)c4ccc(O)c(CC=C(C)C)c4)c(=O)oc3c2C)OC1(C)C	–	–	–	10000	–
CC(C)=CCc1cc(C(=O)Nc2cc3ccc(OCCCNC(C)(C)C)c(C)c3oc2=O)ccc1O	–	–	–	660	950
COC(=O)CNCCCOc1ccc2cc(NC(=O)c3ccc(O)c(CC=C(C)C)c3)c(=O)oc2c1C	–	–	–	1060	2820
CC(C)=CCc1cc(C(=O)Nc2cc3ccc(OCCCNCc4ccccc4)c(C)c3oc2=O)ccc1O	–	–	–	470	910
CC(C)=CCc1cc(C(=O)Nc2cc3ccc(OCCC4CCCCN4)c(C)c3oc2=O)ccc1O (stereo not given)	–	–	–	640	710
CCCN(CCC)CCCOc1ccc2cc(NC(=O)c3ccc(O)c(CC=C(C)C)c3)c(=O)oc2c1C	–	–	–	> 50000	> 50000
CC(C)=CCc1cc(C(=O)Nc2cc3ccc(OCCCNCC(=O)O)c(C)c3oc2=O)ccc1O	–	–	–	7570	18100
CC(C)=CCc1cc(C(=O)Nc2cc3ccc(OCCCN[C@@H]4C[C@H]5CC[C@@H]4C5)c(C)c3oc2=O)ccc1O	–	–	–	770	1030
CC(=O)Oc1ccc(C(=O)Nc2cc3ccc(OCCC4CCCCN4)c(C)c3oc2=O)cc1CC=C(C)C (stereo not given)	–	–	–	640	710
CCCNCCCOc1ccc2cc(NC(=O)c3ccc(O)c(CC=C(C)C)c3)c(=O)oc2c1C	–	–	–	990	980
CC(C)=CCc1cc(C(=O)Nc2cc3ccc(OCCCN4CCN(C)CC4)c(C)c3oc2=O)ccc1O	–	–	–	1010	1200
CC(C)=CCc1cc(C(=O)Nc2cc3ccc(OCCCNc4ccccc4)c(C)c3oc2=O)ccc1O	–	–	–	> 50000	> 50000
CC(C)=CCc1cc(C(=O)Nc2cc3ccc(OCCCN(C)C(C)C)c(C)c3oc2=O)ccc1O	–	–	–	570	1050

SMILES	inhibition [1]	inhibition [2]	Activity (MCF7 [3])	IC50 (SK-BR-3) [nM]	IC50 (MCF7 [4]) [nM]
CCN(C)CCCOc1ccc2cc(NC(=O)c3ccc(O)c(CC=C(C)C)c3)c(=O)oc2c1C	–	–	–	730	2190
CC(C)=CCc1cc(C(=O)Nc2cc3ccc(OCC4CCCN(C)C4)c(C)c3oc2=O)ccc1O (stereo not given)	–	–	–	1300	2640
CC(C)=CCc1cc(C(=O)Nc2cc3ccc(OCCCN(C)C4CCCCC4)c(C)c3oc2=O)ccc1O	–	–	–	970	1080
CCN(CC)CCCOc1ccc2cc(NC(=O)c3ccc(O)c(CC=C(C)C)c3)c(=O)oc2c1C	–	–	–	4900	6390
CC(C)=CCc1cc(C(=O)Nc2cc3ccc(OCCCNC(C)C)c(C)c3oc2=O)ccc1O	–	–	–	750	740
CC(C)=CCc1cc(C(=O)Nc2cc3ccc(OCCCNC(C)(C)c4ccccc4)c(C)c3oc2=O)ccc1O	–	–	–	960	1070
CC(C)=CCc1cc(C(=O)Nc2cc3ccc(OCCCN[C@H](C)c4ccccc4)c(C)c3oc2=O)ccc1O	–	–	–	1000	1450
CC(=O)Oc1ccc(C(=O)Nc2cc3ccc(OCC4CCCNC4)c(C)c3oc2=O)cc1CC=C(C)C (stereo not given)	–	–	–	620	820
CC(C)=CCc1cc(C(=O)Nc2cc3ccc(OCCCNCC(C)C)c(C)c3oc2=O)ccc1O	–	–	–	1030	1320
CC(C)=CCc1cc(C(=O)Nc2cc3ccc(OCCCN(C(C)C)C(C)C)c(C)c3oc2=O)ccc1O	–	–	–	1600	1310
CC(C)=CCc1cc(C(=O)Nc2cc3ccc(OCCCNC4CCCCC4)c(C)c3oc2=O)ccc1O	–	–	–	660	1070
CC(C)=CCc1cc(C(=O)Nc2cc3ccc(OCCCN4CCOCC4)c(C)c3oc2=O)ccc1O	–	–	–	> 50000	> 50000
CC(C)=CCc1cc(C(=O)Nc2cc3ccc(OCCCN(C)C(C)(C)C)c(C)c3oc2=O)ccc1O	–	–	–	880	1140
CC(C)=CCc1cc(C(=O)Nc2cc3ccc(OCC4CCN(C)C4)c(C)c3oc2=O)ccc1O (stereo not given)	–	–	–	920	1550
CC(C)=CCc1cc(C(=O)Nc2cc3ccc(OCCCN(C)c4ccccc4)c(C)c3oc2=O)ccc1O	–	–	–	> 50000	> 50000
CC(C)=CCc1cc(C(=O)Nc2cc3ccc(OCCCN(C)Cc4ccccc4)c(C)c3oc2=O)ccc1O	–	–	–	10700	11500
CC(C)=CCc1cc(C(=O)Nc2cc3ccc(OCCCNCC(N)=O)c(C)c3oc2=O)ccc1O	–	–	–	2290	1460
CC(=O)Oc1ccc(C(=O)Nc2cc3ccc(OCC4CCCN(C)C4)c(C)c3oc2=O)cc1CC=C(C)C (stereo not given)	–	–	–	740	1650
CCNCCCOc1ccc2cc(NC(=O)c3ccc(O)c(CC=C(C)C)c3)c(=O)oc2c1C	–	–	–	720	980
